Experimental data taken from ChEMBL document CHEMBL1799960, “Diadenosine 5',5''-(boranated)polyphosphonate analogues as selective nucleotide pyrophosphatase/phosphodiesterase inhibitors” (J Med Chem, 2010).

Legend:
P2Y purinoceptor 1 = P2Y purinoceptor 1 (Homo sapiens, UniProt P47900); test: Agonist activity at GFP tagged-human P2Y1 receptor expressed in human 1321N1 cells assessed as elevation in calcium level after 30 mins by fluorescence spectrophotometric analysis; assay type: functional, cell-based
P2Y purinoceptor 1, sequence (P47900 whole entry): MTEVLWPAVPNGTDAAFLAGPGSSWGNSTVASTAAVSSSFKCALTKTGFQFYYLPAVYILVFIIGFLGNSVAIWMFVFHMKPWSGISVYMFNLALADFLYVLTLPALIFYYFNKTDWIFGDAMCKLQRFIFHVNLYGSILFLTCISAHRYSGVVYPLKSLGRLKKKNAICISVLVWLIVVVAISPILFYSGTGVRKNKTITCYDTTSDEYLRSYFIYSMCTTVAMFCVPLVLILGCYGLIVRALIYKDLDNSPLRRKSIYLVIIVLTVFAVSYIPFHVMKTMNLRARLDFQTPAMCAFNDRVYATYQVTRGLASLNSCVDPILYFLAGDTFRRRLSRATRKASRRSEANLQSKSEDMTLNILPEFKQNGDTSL

Autotaxin (Homo sapiens) = Autotaxin (Homo sapiens) (UniProt Q13822); test: Inhibition of human NPP2 expressed in COS7 cells assessed as production of p-nitrophenol using pnp-TMP as the substrate at 100 uM after 15 mins […]; assay type: cell-based; details: COS-7
Procedure, shortened: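 Human NPP1, NPP2 (membrane lysate or conditioned medium for the secreted form) or NPP3 from transfected COS-7 cells, preincubated 3 min at 37 °C in 50 mM Tris pH 8.5 buffer with CaCl2, NaCl and KCl. Substrate and inhibitor both at 100 μM final. pnp-TMP: p-nitrophenol read at 405 nm at 15 min. ATP or Ap5A: stopped at 30 min with perchloric acid, then HPLC. Results as % residual activity versus control; three to six experiments in triplicate.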

[1] = molecular target: T1, Ectonucleotide pyrophosphatase/phosphodiesterase family member 1 (Homo sapiens) (UniProt P22413); test: Inhibition of human NPP1 in human HT29 cells assessed as production of p-nitrophenol using pnp-TMP as the substrate […]; assay type: cell-based; details: HT-29
T1 sequence (whole entry): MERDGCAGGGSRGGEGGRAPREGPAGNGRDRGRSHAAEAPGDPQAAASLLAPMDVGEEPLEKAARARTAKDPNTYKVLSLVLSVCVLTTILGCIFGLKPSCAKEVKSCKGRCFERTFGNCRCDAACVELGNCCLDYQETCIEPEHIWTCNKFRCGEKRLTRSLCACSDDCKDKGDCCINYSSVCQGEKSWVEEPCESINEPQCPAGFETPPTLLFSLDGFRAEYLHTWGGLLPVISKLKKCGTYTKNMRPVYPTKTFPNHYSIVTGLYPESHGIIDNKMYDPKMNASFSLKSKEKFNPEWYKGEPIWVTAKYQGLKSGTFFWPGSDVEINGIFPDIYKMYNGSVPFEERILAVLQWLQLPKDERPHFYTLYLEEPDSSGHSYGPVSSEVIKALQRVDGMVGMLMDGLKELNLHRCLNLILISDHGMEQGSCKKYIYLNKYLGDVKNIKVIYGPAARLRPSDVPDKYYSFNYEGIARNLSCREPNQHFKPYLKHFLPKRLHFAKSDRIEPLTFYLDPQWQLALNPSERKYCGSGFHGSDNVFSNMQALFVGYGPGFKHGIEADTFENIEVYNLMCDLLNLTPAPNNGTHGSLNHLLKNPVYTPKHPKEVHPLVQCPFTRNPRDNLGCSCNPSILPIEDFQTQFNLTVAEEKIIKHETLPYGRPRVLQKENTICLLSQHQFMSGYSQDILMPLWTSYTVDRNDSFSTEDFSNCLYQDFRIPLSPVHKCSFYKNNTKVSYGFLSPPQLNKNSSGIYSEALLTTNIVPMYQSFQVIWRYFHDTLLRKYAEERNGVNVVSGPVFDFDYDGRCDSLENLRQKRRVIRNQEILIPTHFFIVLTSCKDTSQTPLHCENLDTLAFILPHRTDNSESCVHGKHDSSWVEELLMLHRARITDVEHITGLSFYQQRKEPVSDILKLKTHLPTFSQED

[2] = molecular target: T2, Ectonucleotide pyrophosphatase/phosphodiesterase family member 3 (Homo sapiens) (UniProt O14638); test: Inhibition of human NPP3 expressed in COS7 cells assessed as production of p-nitrophenol using Ap5A as the substrate at 100 uM after 30 mins […]; assay type: cell-based; details: COS-7
T2 sequence (whole entry): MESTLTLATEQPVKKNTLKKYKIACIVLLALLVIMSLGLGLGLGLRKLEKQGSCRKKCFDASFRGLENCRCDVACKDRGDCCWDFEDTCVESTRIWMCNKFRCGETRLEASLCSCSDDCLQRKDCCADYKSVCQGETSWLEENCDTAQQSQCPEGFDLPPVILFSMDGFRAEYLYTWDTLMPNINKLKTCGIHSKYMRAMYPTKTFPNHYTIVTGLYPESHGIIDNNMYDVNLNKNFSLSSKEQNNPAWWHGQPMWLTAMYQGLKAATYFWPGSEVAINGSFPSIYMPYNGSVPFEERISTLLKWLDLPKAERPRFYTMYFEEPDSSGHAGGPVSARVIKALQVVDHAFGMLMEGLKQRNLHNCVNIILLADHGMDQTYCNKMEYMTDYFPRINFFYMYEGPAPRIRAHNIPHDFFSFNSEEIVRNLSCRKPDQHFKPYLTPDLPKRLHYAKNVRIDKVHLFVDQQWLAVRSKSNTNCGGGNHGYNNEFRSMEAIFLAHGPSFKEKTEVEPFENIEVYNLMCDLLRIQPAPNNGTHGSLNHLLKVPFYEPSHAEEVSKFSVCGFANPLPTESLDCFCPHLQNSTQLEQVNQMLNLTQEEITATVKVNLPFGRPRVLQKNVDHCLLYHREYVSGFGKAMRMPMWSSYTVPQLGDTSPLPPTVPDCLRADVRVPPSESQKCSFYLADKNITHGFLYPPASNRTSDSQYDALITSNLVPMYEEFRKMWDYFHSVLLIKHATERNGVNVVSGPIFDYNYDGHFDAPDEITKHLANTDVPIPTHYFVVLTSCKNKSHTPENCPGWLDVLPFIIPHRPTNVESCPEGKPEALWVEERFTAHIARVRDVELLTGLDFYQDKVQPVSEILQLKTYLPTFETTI

[3] = molecular target: T3, Ectonucleotide pyrophosphatase/phosphodiesterase family member 1 (Homo sapiens, UniProt P22413); test: Inhibition of human NPP1 expressed in COS7 cells assessed as enzyme-substrate-inhibitor dissociation constant using pnp-TMP as the substrate after 15 mins […]; assay type: cell-based, COS-7
T3 sequence (P22413 whole entry): T1 sequence (whole entry)

Row | EC50 (P2Y purinoceptor 1) [µM] | inhibition (Autotaxin (Homo sapiens)) [%] | inhibition [1] [%] | inhibition [2] [%] | Ki [3] [µM] | Structure (SMILES)
1 | 30 | 95 | 80 | 10 | 80 | Nc1ncnc2c1ncn2[C@H]1C[C@H](O)[C@@H](COP(=O)(O)CP(=O)(O)OP(=O)(O)CP(=O)(O)OC[C@H]2O[C@@H](n3cnc4c(N)ncnc43)C[C@@H]2O)O1
2 | 0.3 | 95 | 90 | 10 | 31 | BP(=O)(OP(=O)(O)CP(=O)(O)OC[C@H]1O[C@@H](n2cnc3c(N)ncnc32)[C@H](O)[C@@H]1O)OP(=O)(O)CP(=O)(O)OC[C@H]1O[C@@H](n2cnc3c(N)ncnc32)[C@H](O)[C@@H]1O
3 | 9 | 95 | 80 | 10 | 147 | Nc1ncnc2c1ncn2[C@@H]1O[C@H](COP(=O)(O)CP(=O)(O)OP(=O)(O)CP(=O)(O)OC[C@H]2O[C@@H](n3cnc4c(N)ncnc43)[C@H](O)[C@@H]2O)[C@@H](O)[C@H]1O
4 | ≥ 30 | 95 | 90 | 10 | 145 | BP(=O)(OP(=O)(O)CP(=O)(O)OC[C@H]1O[C@@H](n2cnc3c(N)ncnc32)C[C@@H]1O)OP(=O)(O)CP(=O)(O)OC[C@H]1O[C@@H](n2cnc3c(N)ncnc32)C[C@@H]1O
